# Bioassay records (PubChem)
# Compounds with a hit are over-represented: about 2.9% of the library has one in this group of screens.
# RBBP9 inh – blocks human serine hydrolase RBBP9; inhibition, % at 7.94 µM; hit rate 0.2% among 220,000; O75884; recombinant RBBP9, FP-Rh probe fluorescence polarization;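 active means inhibition above the campaign mean of all tested compounds plus 3 SD, cut at about 14% in these data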;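 further: plate controls were DMSO wells with RBBP9 for no effect and wells lacking RBBP9 protein for full effect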
#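 Measured by: FP readout at 525/598 nm; material: recombinant human RBBP9; also added: Serine-hydrolase probe FP-Rh, 375 nM pre-mixing; medium: Tris buffer pH 8.0, NaCl, Pluronic; replication: one well per compound; doses: one concentration, 7.94 µM nominal, 0.794% DMSO; timing: preincubation 30 min plus labeling 45 min at 25 °C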
# RanGTP-Imp inh – disruptors of Ran-importin-beta complex formation – biochemical, FRET, CFP-Ran, YFP-importin-beta, homogeneous, primary screen; cell-free CFP-Ran/YFP-importin-beta FRET ratio; inhibition, % (test concentration not listed); hit rate 1.1% among 300,000;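 active means more than half of the replicate wells show a fall in the fluorescence ratio signal beyond about 16%, limit read from the data, passing the limit was not always enough; inconclusive means exactly half of the replicate wells pass the set limit; inactive means fewer than half of replicates pass the limit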;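 further: 0% = DMSO wells and 100% = Ran loaded with GDP instead of GTP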
# M18AAP inhibitor – PfM18AAP enzyme inhibition; recombinant PfM18AAP, H-Glu-NHMec fluorogenic cleavage; inhibition, % at 7.35 µM; hit rate 1.2% among 290,000;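 active means inhibition above the campaign mean inhibition over all tested compounds plus 3 SD, cut at about 28% in these data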;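 further: 0% = plate median of test compound wells and 100% = 2 mM ZnCl2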
# Hck-Nef inh – inhibitors of human Hck kinase activated by Nef. P08631. Recombinant Hck-YEEI plus Nef, Z-Lyte FRET kinase assay. inhibition, % at 20 µM. hit rate 0.68% among 220,000. AID 463187;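 active means Hck-Nef kinase inhibition above about 50%, limit read from the data; inactive means inhibition below that limit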;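 further: 0% = DMSO with Hck plus Nef and 100% = Hck alone without Nef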
# Target sequence (P08631 whole entry, looked up): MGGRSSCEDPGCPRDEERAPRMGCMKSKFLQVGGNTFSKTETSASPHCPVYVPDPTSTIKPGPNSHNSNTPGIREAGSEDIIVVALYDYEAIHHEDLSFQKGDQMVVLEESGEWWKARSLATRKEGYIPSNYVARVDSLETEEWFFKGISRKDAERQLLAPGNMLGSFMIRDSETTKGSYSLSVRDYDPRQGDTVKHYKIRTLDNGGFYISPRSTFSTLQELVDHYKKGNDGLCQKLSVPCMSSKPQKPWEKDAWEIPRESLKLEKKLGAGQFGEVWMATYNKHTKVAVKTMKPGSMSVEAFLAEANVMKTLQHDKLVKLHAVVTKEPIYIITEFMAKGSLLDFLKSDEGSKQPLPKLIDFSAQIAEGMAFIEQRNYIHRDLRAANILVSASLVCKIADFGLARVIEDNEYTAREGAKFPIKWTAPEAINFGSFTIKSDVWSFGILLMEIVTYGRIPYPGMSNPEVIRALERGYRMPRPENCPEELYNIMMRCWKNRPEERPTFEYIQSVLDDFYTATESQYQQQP
# Runt-SMMHC FRET – inhibitors of human RUNX1 Runt domain binding to CBFb-SMMHC; Cerulean-Runt/Venus-CBFb-SMMHC FRET ratio 530/480, 1 h; Q01196+Q13951; inhibition, % at 20 µM; hit rate 0.74% among 220,000;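 active means mean inhibition across duplicate retests at 20 µM reaching about 50%, limit read from the data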;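 further: 0% = DMSO wells and 100% = wells with excess untagged CBFb-SMMHC; inhibitors lower the FRET ratio by blocking Runt binding to CBFb-SMMHC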
# Runt-CBFb FRET – blocks binding of human RUNX1 Runt domain to CBFb. Cerulean-Runt/Venus-CBFb FRET ratio 530/480, 1 h. inhibition, % at 20 µM. hit rate 0.46% among 220,000;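 active means inhibition over about 50% at 20 µM in the single-dose screen, limit read from the data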;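 further: 0% = DMSO wells and 100% = excess unlabeled CBFb competitor control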
#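 Assay system: Cerulean-Runt domain / Medium: Tris 50 mM pH 7.5, KCl, K2SO4, 0.01% BSA / Timing: protein complex preformed 1 h, compound exposure 1 h, room temperature, dark / Measured by: FRET, excitation 422 nm, emission at 530 and 480 nm / Evaluation: loss of energy transfer signal / Control set: 5 µM unlabeled CBFb as full-inhibition high control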
# * marks the source's active call; other numbers are inactive results; ? = inconclusive; . = not tested or not shown.
SMILES,RBBP9 inh,RanGTP-Imp inh,M18AAP inhibitor,Hck-Nef inh,Runt-SMMHC FRET,Runt-CBFb FRET
Cc1c(C#N)c(NC(=O)CCl)n(Cc2ccc(F)cc2)c1C,-12,-6,5,-4,0,0
CCN(CC(=O)Nc1c(F)cccc1F)C(=O)C1CC(=O)N(CCc2ccccc2)C1 (stereo unspecified),.,0,.,.,.,.
O=C(OCc1c(F)cccc1Cl)c1cccnc1Cl,.,-1,3,.,.,.
N#Cc1c2ccc(OCC(N)=O)cc2n2ccccc12,-9,55*,-3,-60,86*,20
CCCN1CCc2c(sc(NC(=S)NC(=O)c3ccccc3)c2C#N)C1,-7,159*,11,0,93*,3
CCOc1ccccc1N1CSC2=C(C#N)C(c3c(OC)ccc4ccccc34)CC(=O)N2C1 (stereo unspecified),-3,1,37*,5,25,10
Cc1cccn2c(=O)c3cc(S(=O)(=O)c4ccc(F)cc4)c(=N)n(Cc4ccco4)c3nc12,4,84*,-7,18,81*,10
CCC(=O)NNc1ncnc2ccccc12,1,4,3,1,-1,2
CCOc1ccc(NC(=O)CN(C)C(=O)c2cc3c(s2)CCCCC3)cc1OCC,.,8,.,.,.,.
Oc1ccc(N2CCN(C(c3ccncc3)c3nnnn3C3CCCC3)CC2)cc1 (stereo unspecified),-1,0,37*,1,9,8
COCc1[nH]nc2c1C(c1ccc(OC)c(OC)c1)C(C#N)=C(N)O2 (stereo unspecified),-5,0,7,1,0,-1
COCOc1ccc(/C=C2/Oc3cc(OCOC)cc(OCOC)c3C2=O)c(OCOC)c1,.,104*,.,.,.,.
CCN1CC=C2C(C#N)=C(N)C(C#N)(C#N)C(c3cc(Cl)ccc3Cl)C2C1 (stereo unspecified),3,56*,6,10,65*,73*
COC(=O)c1cn(C(=O)c2cccc(C)c2)c2ccccc12,-2,1,-1,22,.,.
CCOc1cc(NC(=S)Nc2ccc(Cl)cc2)c(OCC)cc1NC(C)=O,-3,2,31*,20,-3,19
O=C(NCC(c1ccco1)N1CCCC1)c1ccc(S(=O)(=O)Nc2ccccc2F)cc1 (stereo unspecified),.,1,.,.,.,.
O=C(/C=C/c1cc[n+](CC(=O)c2ccc3cccc4c3c2CC4)cc1)c1ccc2cccc3c2c1CC3,-6,1,6,69*,15,4
CC(C)CC(=O)NNC(=S)Nc1ccc(S(N)(=O)=O)cc1,0,-1,29*,27,-1,14
O=C(O)C1Sc2[nH]c(=O)sc2C2c3cc(Br)ccc3OC(=O)C12 (stereo unspecified),-6,?,13,7,-11,33
O=C(Nc1ccc(Cl)c(Cl)c1)Nc1nnc(-c2ccncc2)s1,-3,.,2,56*,-2,2
O=C(NNc1ccc(F)cc1)c1c(F)cccc1Cl,-11,0,30*,20,2,2
CCOCCCNc1nc2c(-c3ccccc3)nnn2c2ccccc12,-4,34*,4,-7,-3,-5
Cc1cccc2cc(C#N)c(NCCNC(=O)NC3CCCCC3)nc12,0,3,0,9,75*,55*
CC(C)=NNc1nc(-c2ccc(N3C(=O)CCC3=O)cc2)cs1,-7,-2,28*,9,0,39
COc1ccc(-c2cc3nc4ccccc4n3c(N)c2C#N)cc1,-6,4,1,68*,-13,-3
SMILES,RBBP9 inh,RanGTP-Imp inh,M18AAP inhibitor,Hck-Nef inh,Runt-SMMHC FRET,Runt-CBFb FRET
Cc1ccc2c(cnn2C(=O)CCCC(=O)NCc2ccc(Cl)cc2)c1,.,26*,3,.,.,.
COc1ccc(C(=O)N2CCN(C)C(=O)[C@@H]2C)cc1OC1CCN(C(C)C)CC1,.,-1,1,.,.,.
CCOc1ccccc1NC(=S)Nc1ccccc1F,-5,-5,-3,2,-2,4
O=C(c1ccc(CS(=O)c2cccc(Cl)c2)o1)N1CCN(c2ccccn2)CC1 (stereo unspecified),.,5,-3,.,.,.
Nn1cnnc1N/N=C/c1cc(Br)cc(Br)c1O,-1,-8,52*,3,-26,-24
O=C(COc1ccc([N+](=O)[O-])cc1)NCC(c1cccs1)N1CCOCC1 (stereo unspecified),.,2,.,.,.,.
Cc1cc(C(=O)OCC(=O)NC2CCS(=O)(=O)C2)c2ccccc2n1 (stereo unspecified),2,-3,2,-14,3,1
Cc1cccc(-n2c(N)c(C(=O)NCCN3CCOCC3)c3nc4ccccc4nc32)c1,0,85*,9,27,61*,79*
